# GRK2 aptamer HTS: compounds blocking aptamer binding on GRK2 – biochemical, human GRK2, bead flow cytometry, HTS, primary screen; Beta-adrenergic receptor kinase 1 (Homo sapiens), P25098; FAM-aptamer displacement from GRK2; inhibition of aptamer binding, % at 10 µM; 330,000 tested, 0.59% active; AID 488847, 2010;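 active means inhibition of aptamer binding above 40%, roughly 3 SD of noise, on plates passing a quality check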;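 further: median bead fluorescence of bound FAM aptamer so fluorescent compounds give negative values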
# Beta2AR agonist: beta2AR agonists driving receptor internalization, primary screen, cell-based, FAP fluorogen, flow cytometry | Am2.2-beta2AR cells | response, % (concentration not given with the values) | 340,000 tested, 0.43% active | Beta-2 adrenergic receptor (Homo sapiens), P07550;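 active means response above a set limit, near 3 SD of response in nonfluorescent compounds, cut at about 42% in these data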
# Lipid droplet: inhibitors of hepatocyte lipid droplet formation, primary screen, imaging, high-throughput imaging, BODIPY stain; AML12 mouse hepatocytes, oleate lipid droplets; inhibition, % at 6.5 µM; 240,000 tested, 0.4% active;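 active means lipid droplet intensity inhibited by at least 50%, with more than 500 cells counted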
#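 Assay system: AML12 hepatocytes (mouse); Probe or stimulus: oleic acid at 100 µM to induce lipid droplet formation; Dosing: compound at 6.5 µM only; Schedule: compound with oleate, overnight; Detection: fluorescence imaging, 20x objective, two fields per well; Measure: % inhibition of lipid droplet signal.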
# NTR1 ag: agonists of human NTR1, primary screen, imaging, U2OS cells, beta-arrestin-GFP, high content. 330,000 tested, 0.17% active. Neurotensin receptor type 1 (Homo sapiens), P30989. activation, % at 20 µM. AID 493036, 2011. NTR1-U2OS beta-arrestin-GFP spot imaging, agonist mode;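 active means activation at or above 40% of the spot to cytoplasm intensity ratio, with at least 20 cells analyzed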;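 further: 0% = DMSO without peptide and 100% = 100 nM NTR1 peptide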
# Target sequence (P30989 whole entry, looked up): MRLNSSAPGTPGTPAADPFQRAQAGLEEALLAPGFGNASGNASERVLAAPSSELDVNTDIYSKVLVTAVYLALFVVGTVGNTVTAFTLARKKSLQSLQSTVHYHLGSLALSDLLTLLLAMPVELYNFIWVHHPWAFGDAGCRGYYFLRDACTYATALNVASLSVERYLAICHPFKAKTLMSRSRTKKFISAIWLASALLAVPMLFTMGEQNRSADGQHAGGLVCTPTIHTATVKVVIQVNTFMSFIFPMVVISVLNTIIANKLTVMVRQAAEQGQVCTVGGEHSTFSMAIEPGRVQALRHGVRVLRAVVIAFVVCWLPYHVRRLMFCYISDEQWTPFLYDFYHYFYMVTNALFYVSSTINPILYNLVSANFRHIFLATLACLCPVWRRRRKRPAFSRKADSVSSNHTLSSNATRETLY
# Arrestin-AP2 inh: inhibitors of beta-arrestin/AP2 binding, primary screen, biochemical, GPCR trafficking, flow cytometry | inhibition, % at 10 µM | FITC-arrestin peptide / GST-AP2 beads; AP2 beta2 appendage carries R879A mutation | AID 504490, 2011 | 340,000 tested, 0.31% active | beta-arrestin 1 C-terminal peptide binding to AP2 beta2-adaptin appendage (human);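 active means inhibition above a set limit, near 3 SD of compounds lacking own fluorescence, cut at about 54% in these data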;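 further: plate controls were DMSO wells for no effect and 5 µM unlabelled arrestin peptide for full effect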
#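 System: GST-tagged AP2 beta2-adaptin appendage (R879A) on 4 µm glutathione beads / Reagent: FITC-arrestin peptide, 50 nM / Detection: HyperCyt-sampled flow cytometry, FL1 channel, ex 488/em 535 nm / Timing: 12 min plus 1 h, RT / Buffer or medium: PBS plus Tween 20 (0.05%) and BSA (0.1%)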
# H9c2 TAG inh: inhibitors of triacylglycerol accumulation, primary screen, cell-based, uHTS, fluorescence, H9c2; H9c2 cells, Nile Red lipid (TAG) fluorescence; cells loaded with 200 µM oleic acid; inhibition, % at 12.5 µM; 230,000 tested, 0.66% active; AID 651582, 2012;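 active means pattern-corrected inhibition of lipid staining of at least 50% with the nuclear-stain viability signal not falling by more than 50%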;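 further: 0% = DMSO wells and 100% = triacsin C control wells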
# H9c2 TAG conf: triacylglycerol accumulation inhibitors, retest, confirmation, cell-based, single concentration, Nile Red fluorescence, H9c2. AID 651629, 2012. inhibition, % at 12.5 µM. H9c2 lipid accumulation; cells loaded with 200 µM oleic acid. shares compounds with H9c2 TAG inh. 990 tested, 71% active;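 active means mean inhibition across replicates of 40% or more; inactive means mean inhibition below 40%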;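 further: plate controls were DMSO only wells for no effect and Triacsin C treated wells for full effect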
# Starred values were filed as active, the others as inactive; x = no result given. Shown are actives, neighbours in structure and some others; about 2% of the full set was active somewhere.
SMILES,GRK2 aptamer HTS,Beta2AR agonist,Lipid droplet,NTR1 ag,Arrestin-AP2 inh,H9c2 TAG inh,H9c2 TAG conf
O=C(Cc1coc2ccc3ccccc3c12)Nc1nccs1,0,14,13,0,10,52*,43*
COc1cccc(C(NC(C)=O)c2nc(-c3cccc(C(C)C)c3)cs2)c1 (configuration not stated),x,x,x,x,x,12,x
COc1ccc(NC(=O)CCCNC(=O)Cn2cnc3sc(C)c(C)c3c2=O)c(OC)c1,0,-2,-7,-2,30,x,x
CC(Sc1ncn[nH]1)C(=O)c1c(N)n(C)c(=O)n(C)c1=O (configuration not stated),0,1,x,-2,2,-5,x
CN1CCN(c2ccc(Cl)cc2NC(=O)c2nn(-c3ccccc3)c(=O)c3ccccc23)CC1,x,17,x,x,-10,52*,27
COc1cc(C(=O)NCC(=O)Nc2ccc(F)c(F)c2)ccc1OCC(=O)N1CCOCC1,0,1,x,0,21,12,x
COc1ccccc1C(=O)Nc1cccc2nc(C)ccc12,1,-13,16,2,-4,-21,x
COc1ccc(-c2sc3ccccc3c2C#CC2(O)CCCCC2)cc1,2,1,14,x,-11,6,x
COc1ccc(NC(=O)C2(C)Cc3c(-c4cccc(NC(C)=O)c4)ccnc3O2)cn1 (configuration not stated),x,x,x,x,x,58*,52*
Cc1cccc(Oc2nc(-c3ccccn3)nc3ccccc23)c1,6,-22,3,8,-4,66*,46*
COCCS(=O)(=O)N(Cc1ccc(Br)cc1)[C@@H](C)C(=O)OC,0,-1,x,1,11,53*,-3
O=C(CSc1nc2ccsc2c(=O)n1Cc1ccccc1)NCc1ccco1,2,-10,24,0,-7,x,x
Cc1cc(C)nc(Sc2ncnc(N)c2[N+](=O)[O-])n1,0,6,12,1,40,61*,37
Cc1ccc(-n2nnnc2SCC(=O)c2c(N)n(C3CC3)c(=O)[nH]c2=O)c(C)c1,1,-1,x,5,-7,0,x
CCN(Cc1cc2ccccc2[nH]c1=O)S(=O)(=O)c1ccc(OC)cc1,5,-14,15,1,3,x,x
COc1ccc(Br)cc1CN(C)C(=O)CNC(=O)c1ccc2ccccc2c1,0,-1,28,4,20,x,x
CCCCCC(=O)Nc1nc(C)c(-c2csc(Nc3cc(OC)ccc3OC)n2)s1,1,16,x,9,-6,59*,75*
COc1ccc(OC)c(N(CCN2C(=O)c3ccccc3C2=O)C(=O)CCl)c1,x,x,x,x,x,52*,53*
Brc1ccc(C2=Nn3c(nnc3-c3n[nH]c4c3CCC4)SC2)cc1,0,35,-97,5,-5,81*,85*
O=C(Nc1ccc(S(=O)(=O)N2CCCCC2)cc1)c1ccc(=O)[nH]c1,2,-15,x,1,23,16,x
CCCC(C(=O)NC(C)(C)C)N(Cc1ccccc1)C(=O)c1snc(C(N)=O)c1N (configuration not stated),x,x,x,x,x,69*,0
Clc1ccc(-c2csc(NNC3=NCCCCC3)n2)cc1,0,7,x,1,-7,148*,132*
CCCCCc1cc(=O)oc2c(C(CCN3CCN(c4ccccc4)CC3)c3ccc4c(c3)OCO4)c(OC)cc(OC)c12 (configuration not stated),6,-1,1,-2,20,65*,74*
COc1cc2c(cc1NC(=O)c1ccc(C)c([N+](=O)[O-])c1)oc1ccccc12,0,7,-6,5,41,x,x
CCCCNC(=O)C(=O)Nc1ccc2c(c1)N(S(=O)(=O)c1cccs1)CCC2,x,x,x,x,x,60*,54*
SMILES,GRK2 aptamer HTS,Beta2AR agonist,Lipid droplet,NTR1 ag,Arrestin-AP2 inh,H9c2 TAG inh,H9c2 TAG conf
CCCCOc1ccc(C(=O)NCC(=O)NCC(c2ccc(F)cc2)N2CCOCC2)cc1 (configuration not stated),0,-4,x,-1,-15,7,x
CN(c1ccccc1)S(=O)(=O)c1cccc(C(=O)NC2CCCC2)c1,2,-7,x,3,1,-2,x
COc1cc(C(=O)Nc2nc3ccc(C)cc3s2)ccc1OCc1c(C)noc1C,0,-6,x,2,8,51*,40
CCn1c(=O)c(CCC(=O)NCC2CCCO2)c(C)c2c(C)nn(-c3ccc(C)cc3)c21 (configuration not stated),1,10,-8,0,3,x,x
COc1ccc(-c2nc(-c3ccccc3)c(-c3cc([N+](=O)[O-])ccc3C)[nH]2)cc1OC,1,5,20,3,22,50*,58*
Nc1ncnc2c1ncn2[C@@H]1O[C@H](CNCc2cn(CC(=O)NC3CC3)c3ccccc23)[C@@H](O)[C@H]1O,4,-1,x,1,36,76*,5
CC(C)n1cnnc1SCC(=O)Nc1cccc(S(=O)(=O)N(C)c2ccccc2)c1,1,0,5,1,-1,-4,x
CC(C)(C(=O)N1CCC1(C)C(=O)Nc1ccccc1Br)c1ccccc1 (configuration not stated),x,x,x,x,x,-16,x
COc1cc2c(c(OC)c1CC=C(C)C)C[C@H](c1ccc(O)cc1O)CO2,0,5,x,8,-2,x,x

# From PubChem
